According to ChEMBL document CHEMBL4765441, “Design, synthesis and anti-cancer activity of pyrrole-imidazole polyamides through target-downregulation of c-kit gene expression” (Eur J Med Chem, 2020):
Where a name gives a salt, the structure may show the parent alone. The source made the active and inactive calls. No cut-off for these calls is given here.

Columns and labels:
dsDNA [1] = test: Binding affinity to 5'-AGGGGAGGCGAGGAGGGGCGTGGCCGG-3'/3'-TCCCCTCCGCTCCTCCCCGCACCGGCC-5' dsDNA (unknown origin) at 0 to 32 uM by SYBR GOLD staining based EMSA; assay type: nucleic-acid assay; conditions: Homo sapiens; dose 0-32 µM
How it was run: (§1)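 Target 27-bp c-kit promoter duplex, annealed at 95 °C, then incubated overnight with or without compound in pH 7.4 buffer (10 mM Tris-HCl, 10 mM KCl, 0.1 mM EDTA). Mixtures run on 16% native polyacrylamide gel at 150 V for 3 h. Gels stained with SYBR Gold for 30 min and imaged on a gel documentation system.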

dsDNA [2] = test: Binding affinity to 5'-AGGGGAGGCGAGGAGGGGCGTGGCCGG-3'/3'-TCCCCTCCGCTCCTCCCCGCACCGGCC-5' dsDNA (unknown origin) by circular dichroism spectroscopic analysis; assay type: nucleic-acid assay; conditions: Homo sapiens
How it was run: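 Target duplex annealed at 95 °C, held 24 h in pH 7.0 buffer (10 mM sodium cacodylate, 100 mM NaCl, 0.5% DMSO), then degassed. Compound titrated in at compound:DNA ratios 0.0–3.0, room temperature, 15 min equilibration per addition. CD read 225–400 nm in a 5 mm quartz cell at 100 nm/min, 5.0 nm bandwidth. Average of three parallel runs.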

A549 [3] = test: Antiproliferative activity against human A549 cells assessed as reduction in cell viability incubated for 48 hrs by xCELLigence RTCA; assay type: functional, cell-based; conditions: A549, 48 h
SGC-7901 [4] = test: Down regulation of c-kit gene expression in human SGC-7901 cells at 15 uM incubated for 36 hrs by Western blot analysis; assay type: functional, cell-based
How it was run: (§2)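 Cells exposed to compound for 36 h, then lysed in RIPA and protein measured by BCA. 30 units of total protein separated by 10% SDS-PAGE, transferred to PVDF and blocked with 5% BSA. Primary antibodies, with β-tubulin as reference, at 4 °C; secondary 2 h; ECL detection. Bands quantified by densitometry, mean ± SD, n = 3.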

MKN-45 = test: Antiproliferative activity against human MKN-45 cells assessed as reduction in cell viability incubated for 48 hrs by xCELLigence RTCA; assay type: functional, cell-based; conditions: MKN-45, 48 h
SGC-7901 [5] = test: Induction of morphological changes in human SGC7901 cells assessed as appearance of round shaped cells at 7.5 uM incubated for 36 hrs by microscopic analysis; assay type: functional, cell-based
How it was run: (§3)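 Cells seeded at 2 × 10^5 per well and grown 24 h. Medium then replaced with compound-containing medium. After 36 h co-culture, morphology inspected by light microscopy.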

dsDNA [6] = test: Binding affinity to 5'-AGGGGAGGCGAGGAGGGGCGTGGCCGG-3'/3'-TCCCCTCCGCTCCTCCCCGCACCGGCC-5' dsDNA (unknown origin) at 1:8 DNA:compound ratio by SYBR GOLD staining based EMSA; assay type: nucleic-acid assay; conditions: Homo sapiens; how it was run: as §1
Bel-7402 = test: Antiproliferative activity against human Bel-7402 cells assessed as reduction in cell viability incubated for 48 hrs by xCELLigence RTCA; assay type: functional, cell-based; conditions: Bel-7402, 48 h
A549 [7] = test: Inhibition of cell migration in human A549 cells at 1.5 uM incubated for 48 hrs by inverted fluorescence microscope based scratch wound healing assay; assay type: functional
How it was run: (§4)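 20 × 10^4 cells per well grown to 80% confluence. Wound scratched with a pipette tip, washed twice with PBS and photographed under an inverted fluorescence microscope. Cells then held in serum-free medium with compound for 48 h. Migration measured as distance moved from the wound edge; mean ± SD, n = 3.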

SGC-7901 [8] = test: Induction of apoptosis in human SGC7901 cells assessed as apoptotic rate at 20 uM incubated for 36 hrs by Annexin V-FITC/propidium iodide staining-based flow cytometric analysis; assay type: functional
A549 [9] = test: Induction of morphological changes in human A549 cells assessed as membrane bulge at 15 uM incubated for 36 hrs by microscopic analysis; assay type: functional, cell-based; how it was run: as §3
dsDNA [10] = test: Binding affinity to 5'-AGGGGAGGCGAGGAGGGGCGTGGCCGG-3'/3'-TCCCCTCCGCTCCTCCCCGCACCGGCC-5' dsDNA (unknown origin) by SYBR GOLD staining based EMSA; assay type: nucleic-acid assay; conditions: Homo sapiens; how it was run: as §1
A549 [11] = test: Induction of morphological changes in human A549 cells assessed as cell detachment at 15 uM incubated for 36 hrs by microscopic analysis; assay type: functional, cell-based; how it was run: as §3
SGC-7901 [12] = test: Induction of morphological changes in human SGC7901 cells assessed as apoptotic body formation at 7.5 uM incubated for 36 hrs by microscopic analysis; assay type: functional, cell-based; how it was run: as §3
A549 [13] = test: Induction of apoptosis in human A549 cells assessed as apoptotic rate at 20 uM incubated for 36 hrs by Annexin V-FITC/propidium iodide staining-based flow cytometric analysis; assay type: functional
SGC-7901 [14] = test: Inhibition of cell migration in human SGC7901 cells at 1.5 uM incubated for 48 hrs by inverted fluorescence microscope based scratch wound healing assay; assay type: functional; how it was run: as §4
A549 [15] = test: Down regulation of c-kit gene expression in human A549 cells at 15 uM incubated for 36 hrs by Western blot analysis; assay type: functional, cell-based; how it was run: as §2
SGC-7901 [16] = test: Induction of morphological changes in human SGC7901 cells assessed as cell detachment at 7.5 uM incubated for 36 hrs by microscopic analysis; assay type: functional, cell-based; how it was run: as §3
SGC-7901 [17] = test: Antiproliferative activity against human SGC7901 cells assessed as reduction in cell viability incubated for 48 hrs by xCELLigence RTCA; assay type: functional, cell-based; conditions: SGC-7901, 48 h

In the case of `CC(=O)Nc1cn(C)c(C(=O)Nc2cn(C)c(C(=O)NCCC(=O)Nc3cn(C)c(C(=O)Nc4cn(C)c(C(=O)NCC[C@@H](N)C(=O)Nc5cc(C(=O)Nc6cc(C(=O)NC[C@@H](O)CC(=O)Nc7cc(C(=O)Nc8cc(C(=O)NCCC(=O)NCCCN(C)C)n(C)c8)n(C)c7)n(C)c6)n(C)c5)n4)n3)n2)n1`, the Activity (dsDNA [1]) is reported as “inactive”.

`CC(=O)Nc1cn(C)c(C(=O)Nc2cn(C)c(C(=O)Nc3cc(C(=O)Nc4cn(C)c(C(=O)NCCC(=O)Nc5cn(C)c(C(=O)Nc6cn(C)c(C(=O)NCC[C@@H](NC(=O)c7nc(NC(=O)c8nc(NC(=O)c9nccn9C)cn8C)cn7C)C(=O)Nc7cc(C(=O)Nc8cc(C(=O)NC[C@@H](O)CC(=O)Nc9cc(C(=O)Nc%10cn(C)c(C(=O)Nc%11cc(C(=O)Nc%12cc(C(=O)NCCC(=O)NCCCN(C)C)n(C)c%12)n(C)c%11)n%10)n(C)c9)n(C)c8)n(C)c7)n6)n5)n4)n(C)c3)n2)n1.Cl.Cl` was tested, and the Activity (dsDNA [2]) was “Active”, the IC50 (A549 [3]) was 7.93 µM and the Activity (SGC-7901 [4]) was “Active”. The IC50 (MKN-45) was 19.9 µM, the Activity (SGC-7901 [5]) was “Active” and the Activity (dsDNA [6]) was “Active”. The IC50 (Bel-7402) was 14.9 µM, the inhibition at 1.5 µM (A549 [7]) was 73.5% and the Activity (SGC-7901 [8]) was 53.3%. The Activity (A549 [9]) was “Active”, the Activity (dsDNA [10]) was “Dose-dependent effect” and the Activity (A549 [11]) was “Active”. For the same compound, the Activity (SGC-7901 [12]) was “Active”, the Activity (A549 [13]) was 47.9% and the inhibition at 1.5 µM (SGC-7901 [14]) was 80.8%. For the same compound, the Activity (A549 [15]) was “Active”, the Activity (SGC-7901 [16]) was “Active” and the IC50 (SGC-7901 [17]) was 6.05 µM.

With `Cc1ccc(NC(=O)c2ccc(CN3CCN(C)CC3)cc2)cc1Nc1nccc(-c2cccnc2)n1` [IMATINIB MESYLATE] the IC50 (A549 [3]) was 1.87 µM, the IC50 (MKN-45) was 12.2 µM and the IC50 (Bel-7402) was 55.5 µM. The IC50 (SGC-7901 [17]) was 0.208 µM.

For `CC(=O)Nc1cn(C)c(C(=O)Nc2cn(C)c(C(=O)Nc3cn(C)c(C(=O)NCCC(=O)Nc4cn(C)c(C(=O)Nc5cn(C)c(C(=O)NCC[C@@H](N)C(=O)Nc6cc(C(=O)Nc7cc(C(=O)NC[C@@H](O)CC(=O)Nc8cc(C(=O)Nc9cc(C(=O)Nc%10cc(C(=O)NCCC(=O)NCCCN(C)C)n(C)c%10)n(C)c9)n(C)c8)n(C)c7)n(C)c6)n5)n4)n3)n2)n1`, the Activity (dsDNA [1]) was “inactive”.

In the case of `CC(=O)Nc1cn(C)c(C(=O)Nc2cn(C)c(C(=O)NC[C@@H](O)CC(=O)Nc3cn(C)c(C(=O)Nc4cn(C)c(C(=O)NCC[C@@H](N)C(=O)Nc5cc(C(=O)Nc6cc(C(=O)NCCC(=O)Nc7cc(C(=O)Nc8cc(C(=O)NCCC(=O)NCCCN(C)C)n(C)c8)n(C)c7)n(C)c6)n(C)c5)n4)n3)n2)n1`, the Activity (dsDNA [1]) is reported as “inactive”.
